# ChEMBL document CHEMBL1157438, “Maleimide and maleic anhydride derivatives from the mycelia of Antrodia cinnamomea and their nitric oxide inhibitory activities in macrophages” (2008)
# What was measured:
# RAW264.7 [1] = experiment: Cell viability of LPS-stimulated mouse RAW264.7 cells after 24 hrs by MTT assay; format: functional; design: concentration or dose not given beside the values
# Procedure, shortened: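 Cells cultured as for the nitrite assay (DMEM/10% FBS, medium renewed at 24 h) and exposed to compounds at 0–20 µg/mL plus LPS 1 µg/mL for 24 h. MTT (5 mg/mL stock in PBS, 10 µL per 100 µL culture) added for 4 h at 37 °C, formazan dissolved in DMSO, read at 550 nm; untreated cells set as 100%. Mean ± SD, three experiments in triplicate.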
# RAW264.7 [2] = experiment: Antiinflammatory activity in mouse RAW264.7 cells assessed as inhibition of LPS-induced NO production by measuring nitrite level after 24 hrs; format: functional
# Procedure, shortened: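 RAW264.7 cells in DMEM with 10% heat-inactivated FBS, 37 °C, 5% CO2, 96-well; medium renewed after 24 h, then compounds (0, 1, 5, 10 or 20 µg/mL) added with LPS 1 µg/mL for 24 h. Supernatant mixed 1:1 with Griess reagent, 10 min room temperature, nitrite read at 540 nm. Mean ± SD of three experiments, each in triplicate.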
Structure (SMILES),Activity (RAW264.7 [1]) [%],Activity (RAW264.7 [2]) [µM]
CC(=O)ON1C(=O)C(CC(C)C)=C(c2ccc(OCC=C(C)C)cc2)C1=O [ANTROCINNAMOMINS A],91.1,12.5
CC(C)CC1=C(c2ccc(O)cc2)C(=O)OC1=O [ANTROCINNAMOMIN C],76.3,21.8
CC(C)=CCOc1ccc(C2=C(CC(C)C)C(=O)NC2=O)cc1,69.1,10.6
CC(C)CC1=C(c2ccc(O)cc2)C(=O)N(O)C1=O [ANTROCINNAMOMIN B],82.2,18
CC(C)=CCOc1ccc(C2=C(CC(C)C)C(O)OC2=O)cc1 (centres undefined) [ANTROCINNAMOMIN D],88.2,20
CC(C)=CCOc1ccc(C2=C(CC(C)C)C(=O)OC2=O)cc1,67.9,20.8
CC(C)=CCOc1ccc(C2=C(CC(C)C)C(=O)N(O)C2=O)cc1,86.8,18.3
